One test has as its system PC-3. The test is described as follows: Cytotoxicity against human p53-null PC3 cells assessed as growth inhibition after 72 hrs by SRB assay. Type of test: functional, cell-based. To be noted: PC-3, 72 h. The essentials: (§1)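 Cells seeded in 96-well plates, cultured overnight, then exposed to serial compound concentrations for 72 h. Fixed with 10% (w/v) TCA at 4 °C for 1 h, stained 30 min with 0.4% SRB in 1% acetic acid, washed with 1% acetic acid, bound dye dissolved in 10 mmol unbuffered Tris base, absorbance read at 515 nm. Inhibition calculated relative to untreated control wells; IC50 derived.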

Test [1] deals with Tumour suppressor p53/oncoprotein Mdm2 (Homo sapiens, UniProt Q00987). Nature of the test: (§2) Inhibition of p53-MDM2 (unknown origin) interaction expressed in Escherichia coli BL-21 (DE3) after 1 hr by fluorescence polarization assay. A general note: Fluorescence polarisation rises when a labelled molecule tumbles more slowly, as on binding a larger partner.
Test [2] relates to A549. The test is described as follows: Cytotoxicity against human A549 cells expressing wild type p53 assessed as growth inhibition after 72 hrs by SRB assay. The class given is functional, cell-based. To be noted: A549, 72 h. The essentials:
as §1

The target in test [3] is Tumour suppressor p53/oncoprotein Mdm2 (Homo sapiens, UniProt P04637+Q00987). The test is described as §2.
Test [4] concerns A549. The test is described as follows: Selectivity ratio of IC50 for human p53-null PC3 cells to IC50 for human A549 cells expressing wild type p53. Type of test: functional.

Tumour suppressor p53/oncoprotein Mdm2 (Homo sapiens, UniProt P04637+Q00987), sequence (P04637 whole entry): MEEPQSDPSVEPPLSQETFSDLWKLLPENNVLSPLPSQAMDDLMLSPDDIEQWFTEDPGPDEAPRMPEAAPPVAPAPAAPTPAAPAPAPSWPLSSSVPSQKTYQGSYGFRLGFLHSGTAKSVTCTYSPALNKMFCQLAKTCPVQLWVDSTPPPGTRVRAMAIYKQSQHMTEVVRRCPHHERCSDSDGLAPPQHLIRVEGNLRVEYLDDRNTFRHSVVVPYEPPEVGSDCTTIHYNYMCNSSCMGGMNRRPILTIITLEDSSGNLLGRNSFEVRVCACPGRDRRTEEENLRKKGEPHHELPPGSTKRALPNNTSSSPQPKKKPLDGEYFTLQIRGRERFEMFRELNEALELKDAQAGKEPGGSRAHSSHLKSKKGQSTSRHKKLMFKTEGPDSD
Tumour suppressor p53/oncoprotein Mdm2 (Homo sapiens, UniProt P04637+Q00987), sequence (Q00987 whole entry): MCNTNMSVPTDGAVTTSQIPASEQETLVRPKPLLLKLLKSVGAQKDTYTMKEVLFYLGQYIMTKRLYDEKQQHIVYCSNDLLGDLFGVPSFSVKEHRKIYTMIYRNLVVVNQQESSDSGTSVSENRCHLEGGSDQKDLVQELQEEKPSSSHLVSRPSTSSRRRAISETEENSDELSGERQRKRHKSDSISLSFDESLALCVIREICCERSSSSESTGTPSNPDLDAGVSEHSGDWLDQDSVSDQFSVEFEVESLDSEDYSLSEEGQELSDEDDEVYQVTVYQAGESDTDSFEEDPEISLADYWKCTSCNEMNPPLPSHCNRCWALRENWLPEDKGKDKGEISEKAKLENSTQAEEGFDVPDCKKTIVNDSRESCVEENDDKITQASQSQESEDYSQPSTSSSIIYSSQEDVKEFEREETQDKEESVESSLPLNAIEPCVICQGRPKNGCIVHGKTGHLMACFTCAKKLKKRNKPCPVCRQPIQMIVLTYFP
Tumour suppressor p53/oncoprotein Mdm2 (Homo sapiens, UniProt Q00987), sequence (P04637 whole entry): as the sequence (P04637 whole entry) above
Tumour suppressor p53/oncoprotein Mdm2 (Homo sapiens, UniProt Q00987), sequence (Q00987 whole entry): as the sequence (Q00987 whole entry) above

In general, IC50 refers to the point on the concentration scale where inhibition reaches its midpoint. What is called Ki is the equilibrium dissociation constant of an inhibitor or competing ligand from its target. With `CC(C)CNC(=O)c1c(N)sc(-c2ccc(Cl)cc2)c1-c1ccc(Cl)cc1`, the IC50 in the test on PC-3 was 21 µM. Also, in test [1], the inhibitory constant (Ki) turned out to be 4.13 µM.

In test [1], `COC(=O)c1c(N)sc(-c2ccc(Cl)cc2)c1-c1ccc(Cl)cc1` gave a Ki of 1.52 µM.

For `Nc1sc(-c2ccc(Cl)cc2)c(-c2ccc(Cl)cc2)c1C(=O)NC1CCC1`, the IC50 in the test with PC-3 worked out at 24.8 µM; in the test on A549 [2], 12.5 µM. This molecule also returned a Ki in test [1] of 1.12 µM.

For the molecule `O=C(CCN1CCOCC1)Nc1sc(-c2ccc(Cl)cc2)c(-c2ccc(Cl)cc2)c1C(=O)N1CCCCC1`, the IC50 in the test with PC-3 and in the test with A549 [2] was greater than 25 µM throughout. For the same molecule, the Ki entry in test [3] is recorded as “Not Active”.

Turning to `Nc1sc(-c2ccc(Cl)cc2)c(-c2ccc(Cl)cc2)c1C(=O)NC1CCC(O)CC1` (configuration not stated), in the test on A549 [4], the “Ratio IC50” value was found to be 22. The concentration for half-maximal inhibition (IC50) in the test with PC-3 amounted to 5.67 µM; in the test on A549 [2] it was 0.25 µM. For the same molecule, in test [1], the affinity corresponds to a Ki of 0.99 µM.

Take `Nc1sc(-c2ccc(Cl)cc2)c(-c2ccc(Cl)cc2)c1C(=O)N1CCC(=O)CC1`: the values for the IC50 in the test on PC-3 and with A549 [2] were 1.34 µM and 2.01 µM, respectively. The molecule also yielded a Ki in test [1] of 2.19 µM.

For the molecule `Nc1sc(-c2ccc(Cl)cc2)c(-c2ccc(Cl)cc2)c1C(=O)Nc1ccccc1`, the IC50 in the test on PC-3 is greater than 50 µM; in the test with A549 [2] it was 25 µM. In addition, the Ki in test [1] was greater than 50 µM.

Consider `CCOC(=O)Nc1sc(-c2ccc(Cl)cc2)c(-c2ccc(Cl)cc2)c1C(=O)NC1CC1`, for which the IC50 in the test on PC-3 stood at 27.6 µM; with A549 [2] it was 39.8 µM. The inhibitory constant (Ki) result in test [3] is on record as “Not Active”.

Turning to `CC(=O)Nc1sc(-c2ccc(Cl)cc2)c(-c2ccc(Cl)cc2)c1C(=O)N1CCCCC1`, the IC50 with PC-3 came to 10.3 µM; in the test on A549 [2], 6.01 µM. Further, the Ki in test [1] is 3.57 µM.

For `Nc1sc(-c2ccc(Cl)cc2)c(-c2ccc(Cl)cc2)c1C(=O)NC1CCCC1`, the values for the IC50 in the test with PC-3 and in the test with A549 [2] were 21.2 µM and 6.79 µM, respectively. For the same molecule, affinity in test [1] was put at a Ki of 0.54 µM.

In the case of `CCN(CC)CCNC(=O)Nc1sc(-c2ccc(Cl)cc2)c(-c2ccc(Cl)cc2)c1C(=O)NC1CC1`, the Ki entry in test [3] is “Not Active”.

As for `Nc1sc(-c2ccc(Cl)cc2)c(-c2ccc(Cl)cc2)c1C(=O)N1CCCCC1=O`, the IC50 is 4.94 µM in the test with PC-3 and 1.82 µM in the test with A549 [2]. Besides, affinity in test [1] was put at a Ki of 1.55 µM.

In the case of `CN1CCN(C(=O)c2c(N)sc(-c3ccc(Cl)cc3)c2-c2ccc(Cl)cc2)CC1`, the “Ratio IC50” value in the test on A549 [4] is given as 22. For the same molecule, the values for the IC50 in the test with PC-3 and in the test with A549 [2] were 13.1 µM and 0.59 µM, respectively. Also, the Ki in test [1] came to 1.52 µM.

Consider `CS(=O)(=O)Nc1sc(-c2ccc(Cl)cc2)c(-c2ccc(Cl)cc2)c1C(=O)NC1CC1`, for which the inhibition constant (Ki) in test [1] is greater than 50 µM.

`Nc1sc(-c2ccc(Cl)cc2)c(-c2ccc(Cl)cc2)c1C(=O)NC1CC1` gave a Ki in test [1] of 0.54 µM.

In the case of `CCCCNC(=O)c1c(N)sc(-c2ccc(Cl)cc2)c1-c1ccc(Cl)cc1`, the IC50 was determined as 17.8 µM with PC-3 and 8.17 µM in the test on A549 [2]. In test [1], the affinity corresponds to a Ki of 0.55 µM.

Regarding `CC(C)(C)NC(=O)c1c(N)sc(-c2ccc(Cl)cc2)c1-c1ccc(Cl)cc1`, the figures for the IC50 with PC-3 and in the test with A549 [2] were 15.1 µM and 8.85 µM, respectively. For the same molecule, the Ki in test [1] worked out at 0.81 µM.

As to `CC1CN(C(=O)c2c(N)sc(-c3ccc(Cl)cc3)c2-c2ccc(Cl)cc2)CCN1` (configuration not stated), the IC50 in the test with PC-3 is 7.21 µM; in the test on A549 [2], 4.93 µM. In test [1], this molecule returned a Ki of 17.7 µM.

With `COc1ccc(CNC(=O)c2c(N)sc(-c3ccc(Cl)cc3)c2-c2ccc(Cl)cc2)cc1`, the IC50 amounted to 29.5 µM in the test with PC-3 and 18.2 µM with A549 [2]. The molecule also had a Ki in test [1] of 0.64 µM.

For `Nc1sc(-c2ccc(Cl)cc2)c(-c2ccc(Cl)cc2)c1C(=O)N1CCCCC1`, the 50% inhibitory concentration (IC50) in the test with PC-3 came out at 14.3 µM; in the test on A549 [2], 4.62 µM. Moreover, the Ki in test [1] is 1.21 µM.

In the case of `O=C(NCCN1CCOCC1)Nc1sc(-c2ccc(Cl)cc2)c(-c2ccc(Cl)cc2)c1C(=O)NC1CC1`, the Ki entry in test [3] is on record as “Not Active”.

Molecule `Nc1sc(-c2ccc(Cl)cc2)c(-c2ccc(Cl)cc2)c1C(=O)NC1CCCCC1` displayed a Ki in test [1] of 0.23 µM.

`Nc1sc(-c2ccc(Cl)cc2)c(-c2ccc(Cl)cc2)c1C(=O)N1CCC(=O)CC1=O`: the results for the IC50 with PC-3 and with A549 [2] were 9.23 µM and 4.09 µM, respectively. This molecule also came in with a Ki in test [1] of 3.52 µM.

Turning to `CC1CCN(C(=O)c2c(N)sc(-c3ccc(Cl)cc3)c2-c2ccc(Cl)cc2)CC1`, the IC50 with PC-3 was found to be 5.75 µM; in the test on A549 [2] it was 1.75 µM. For the same molecule, the affinity in test [1] corresponds to a Ki of 0.8 µM.

Regarding `Nc1sc(-c2ccc(Cl)cc2)c(-c2ccc(Cl)cc2)c1C(=O)N1CCOCC1`, the “Ratio IC50” value in the test on A549 [4] is reported as 6. For the same molecule, the IC50 was 11.7 µM with PC-3 and 1.87 µM with A549 [2]. This molecule showed a Ki in test [1] of 0.43 µM.

As for `Nc1sc(-c2ccc(Cl)cc2)c(-c2ccc(Cl)cc2)c1C(=O)NCc1ccccc1`, the IC50 in the test on PC-3 amounted to 31.8 µM; in the test on A549 [2], 16.3 µM. Moreover, the Ki in test [1] was 0.15 µM.

For the molecule `Nc1sc(-c2ccc(Cl)cc2)c(-c2ccc(Cl)cc2)c1C(=O)N1CCCC1`, the Ki in test [1] came to 0.74 µM.

For the molecule `Nc1sc(-c2ccc(Cl)cc2)c(-c2ccc(Cl)cc2)c1C(=O)N1CCNCC1`, the IC50 with PC-3 amounted to 2.71 µM; in the test with A549 [2], 1.02 µM. The molecule also gave an inhibition constant Ki in test [1] of 6.81 µM.

These data come from ChEMBL document CHEMBL2384917, “Design, synthesis and biological evaluation of novel 3,4,5-trisubstituted aminothiophenes as inhibitors of p53-MDM2 interaction. Part 1” (Bioorg Med Chem, 2013).
